In ChEMBL document CHEMBL3102792, “Small molecule mimetics of an interferon-α receptor interacting domain” (Bioorg Med Chem, 2014):
The source made the active and inactive calls. The rule behind the calls is not given here.

Experiments:
[1] = Distribution coefficient, log D of the compound at pH 7.4; conditions: octanol/water
[2] = molecular target: T1, Interferon alpha/beta receptor 1 (Homo sapiens) (UniProt P17181); experiment: Inhibition of IFNAR in human Daudi cells assessed as reduction of IFN-induced STAT1 phosphorylation at 200 uM after 15 mins by Western blotting; format: cell-based
T1 sequence (whole entry): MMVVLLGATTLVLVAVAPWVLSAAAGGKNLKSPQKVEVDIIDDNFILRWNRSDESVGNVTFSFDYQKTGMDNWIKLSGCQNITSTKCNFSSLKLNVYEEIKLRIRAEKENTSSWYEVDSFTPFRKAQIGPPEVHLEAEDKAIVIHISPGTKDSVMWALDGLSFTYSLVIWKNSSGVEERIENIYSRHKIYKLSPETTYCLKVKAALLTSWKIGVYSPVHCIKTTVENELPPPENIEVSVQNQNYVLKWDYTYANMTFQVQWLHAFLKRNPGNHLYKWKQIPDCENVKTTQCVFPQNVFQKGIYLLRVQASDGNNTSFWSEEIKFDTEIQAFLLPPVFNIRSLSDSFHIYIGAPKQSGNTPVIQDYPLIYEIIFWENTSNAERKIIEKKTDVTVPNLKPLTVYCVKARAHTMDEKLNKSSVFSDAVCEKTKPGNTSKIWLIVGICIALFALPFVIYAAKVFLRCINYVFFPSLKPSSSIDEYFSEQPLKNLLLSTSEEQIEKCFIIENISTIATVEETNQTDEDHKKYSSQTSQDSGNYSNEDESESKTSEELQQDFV
Summary of the method: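 Daudi cells untreated, given 10 pg IFN alfacon-1 alone, or 10 pg IFN plus 200 µM compound for 15 min. Lysed in phosphorylation lysis buffer with protease and phosphatase inhibitors. Equal protein run on SDS–PAGE and immunoblotted for tyrosine-phosphorylated STAT1. Bands quantitated relative to tubulin. Data representative of duplicate independent experiments.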

[3] = molecular target: T1, Interferon alpha/beta receptor 1 (Homo sapiens); experiment: Inhibition of IFNAR in human Daudi cells assessed as reduction of STAT-DNA binding at 200 uM by EMSA; format: cell-based
Summary of the method: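 Daudi cells untreated, given 100 pg IFN alfacon-1, or IFN plus the indicated compound doses for 15 min. Protein–DNA complexes resolved by native PAGE (EMSA).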

[4] = molecular target: T1, Interferon alpha/beta receptor 1 (Homo sapiens); experiment: Inhibition of IFNAR in human Daudi cell nuclear extracts assessed as reduction of IFN-induced STAT1 phosphorylation at 200 uM after 15 mins by Western blotting
Summary of the method: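 Daudi cells untreated, given 10 pg IFN alfacon-1 alone, or 10 pg IFN plus 200 µM compound for 15 min. Nuclear extracts immunoblotted for tyrosine-phosphorylated STAT1. Band intensities quantitated relative to tubulin as loading control.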

[5] = Solubility of the compound; format: physicochemical
[6] = test system: Daudi; experiment: Cytotoxicity against human Daudi cells assessed as cell viability up to 200 uM after 24 hrs by propidium iodide staining; format: cell-based
Summary of the method: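 Daudi cells (1 × 10⁶) left untreated or exposed to the indicated compound doses for 24 h, washed twice in PBS and resuspended in PBS with 2% FCS. 10⁵ cells stained with propidium iodide for 15 min; dead (PI-positive) cells counted by FACS.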

| Compound | logD [1] | inhibition [2] | inhibition [3] | inhibition [4] | solubility [5] | Activity [6] |
| --- | --- | --- | --- | --- | --- | --- |
| CCOC(=O)c1nn(-c2ccc(C)cc2)c(C)c1C(=O)C1=NOC2C(=O)N(c3ccccc3C)C(=O)C12 (stereo not given) | -0.1 | inactive | – | – | – | – |
| O=C(c1cc(S(=O)(=O)Nc2cccc(Cl)c2)c(Cl)cc1Cl)N1CCN(Cc2ccc3c(c2)OCO3)CC1 | 2.4 | inactive | – | – | – | – |
| O=C(c1cc(S(=O)(=O)Nc2ccccc2F)c(Cl)cc1Cl)N1CCN(Cc2ccc3c(c2)OCO3)CC1 | 0.01 | inactive | – | – | – | – |
| CCOc1ccccc1/C=N/NC(=O)CSc1nc2ccccc2c(=O)n1-c1ccccc1C (mixture of isomers) | 5.8 | inactive | – | – | – | – |
| O=C(O)CCCCCN1C(=O)/C(=C/c2c(N3CCCc4ccccc43)nc3ccccn3c2=O)SC1=S (mixture of isomers) | 8.9 | Active | Active | Active | – | Toxic |

More lines, main results first:

| logD [1] | inhibition [2] | inhibition [3] | inhibition [4] | solubility [5] | Compound | Activity [6] |
| --- | --- | --- | --- | --- | --- | --- |
| -0.3 | inactive | – | – | – | COc1ccccc1NS(=O)(=O)c1cc(C(=O)N2CCN(Cc3ccc4c(c3)OCO4)CC2)ccc1Cl | – |
| -0.1 | inactive | – | – | – | O=C(c1cc(S(=O)(=O)Nc2cccc(C(F)(F)F)c2)ccc1Cl)N1CCN(Cc2ccc3c(c2)OCO3)CC1 | – |
| 0.2 | inactive | – | – | – | COc1ccccc1NS(=O)(=O)c1ccc2oc(=S)n(CN3CCN(c4ccc(F)cc4)CC3)c2c1 | – |
| – | Active | Active | Active | – | O=C(c1ccc(NS(=O)(=O)c2cc(Cl)sc2Cl)cc1)N1CCN(Cc2ccc3c(c2)OCO3)CC1 | – |
| 4.7 | Active | Active | Active | soluble | Cc1ccc(-n2c(SCC(=O)N/N=C/c3ccccc3OCC(=O)O)nc3ccccc3c2=O)cc1 (mixture of isomers) | Non-toxic |
| -0.8 | inactive | – | – | – | O=C(c1cccc(S(=O)(=O)Nc2ccc(Cl)cc2)c1)N1NC2=C(CCC/C2=C\c2ccco2)C1c1ccco1 (mixture of isomers) | – |
